Data: ChEMBL document CHEMBL5512639, “Insights from structure-activity relationships and the binding mode of peptidic α-ketoamide inhibitors of the malaria drug target subtilisin-like SUB1” (Eur J Med Chem, 2024)
The source made the active and inactive calls. The calls are words filed in the database; no cut-off is given here. Numbered stars: 1 amine (or outer) side, 2 acyl side, 3 side chain; on linkers, the order of the positions; unused ones are H or OH. Square brackets hold non-standard residues; d marks the D form. Peptide text beside a SMILES is read from it. * marks the point of attachment. X3 = NC(=O)CC[C@H](N[*:1])C(=O)C(=O)[*:2]; Gly(cPent) = N[C@H](C(=O)O)C1CCCC1; X1 = C[C@H](N[*:1])C(=O)C(=O)[*:2]; Pentanoyl(4-Me) = CC(C)CCC(=O)*; OAll = C=CCO*

What was measured:
Plasmodium falciparum [1] = test: Antiparasitic activity against Plasmodium falciparum infected in human Erythrocyte assessed as inhibition of merozoite egress from human Erythrocyte measured for 8 hrs by flow cytometry analysis; assay type: functional, organism-based
Outline: (§1)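 P. falciparum cultured in human RBCs, RPMI 1640 with 25 mM HEPES, 2.5% Albumax II, 100 μM hypoxanthine, 37 °C, 5% O2/5% CO2. Sorbitol-synchronized, plasmion-enriched late schizonts at 2% hematocrit, 1% parasitemia exposed to compound for 8 h. Fixed in glutaraldehyde, permeabilized, RNase-treated, stained with YOYO-1. Ring parasitemia by flow cytometry (100,000 events) vs DMSO. Triplicate; IC50 from 16 concentrations, 180 to 0.8 μM.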

[2] = Inhibition of full length recombinant Plasmodium vivax SUB1 expressed in Drosophila S2 cells using Dabsyl-KLVGADDV-SLA-EDANS as substrate measured every 2 mins for 1 hr by FRET assay
[3] = target: T1, Subtilisin-like protease 1 (Plasmodium falciparum, UniProt O61142); test: Inhibition of full length recombinant Plasmodium falciparum SUB1 using Dabsyl-KLVSADNIDIS-EDANS as substrate measured every 2 mins for 1 hr by FRET assay
T1 sequence (O61142 whole entry): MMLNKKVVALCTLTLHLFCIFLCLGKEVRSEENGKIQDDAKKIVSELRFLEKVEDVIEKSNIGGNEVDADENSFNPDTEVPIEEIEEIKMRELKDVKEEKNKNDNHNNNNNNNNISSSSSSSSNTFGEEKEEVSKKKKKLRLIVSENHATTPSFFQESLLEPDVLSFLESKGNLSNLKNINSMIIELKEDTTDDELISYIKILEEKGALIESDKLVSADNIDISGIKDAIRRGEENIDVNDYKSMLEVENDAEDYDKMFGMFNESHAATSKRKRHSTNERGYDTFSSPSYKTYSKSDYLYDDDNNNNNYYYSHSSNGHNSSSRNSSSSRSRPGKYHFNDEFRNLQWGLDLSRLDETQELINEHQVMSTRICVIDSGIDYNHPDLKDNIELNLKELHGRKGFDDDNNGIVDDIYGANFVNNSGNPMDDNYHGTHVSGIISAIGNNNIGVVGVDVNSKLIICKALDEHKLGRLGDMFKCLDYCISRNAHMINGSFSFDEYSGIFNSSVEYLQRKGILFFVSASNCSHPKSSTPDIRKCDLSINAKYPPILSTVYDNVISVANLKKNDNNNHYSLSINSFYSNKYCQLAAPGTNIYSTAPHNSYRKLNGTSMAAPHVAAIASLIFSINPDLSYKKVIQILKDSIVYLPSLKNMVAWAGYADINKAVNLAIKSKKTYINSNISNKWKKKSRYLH

[4] = (§2) Selectivity index, ratio of INH for antiparasitic activity against Plasmodium falciparum infected in human Erythrocyte assessed as inhibition of merozoite egress from human Erythrocyte at 25 uM to INH for antiparasitic activity against synchronous parasite Plasmodium falciparum infected in human Erythrocyte at 25 uM; assay type: functional
Outline: (§3)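 SI = 1 − (% trophogony inhibition / % T0-T8 egress inhibition), each at the same concentration. Trophogony arm: 0-3 h rings, 28 h exposure, washout, 38 h regrowth. Egress arm: late schizonts, 8 h exposure. Both read as parasitemia by flow cytometry vs DMSO.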

Plasmodium falciparum [5] = test: Antiparasitic activity against Plasmodium falciparum infected in human Erythrocyte assessed as inhibition of merozoite egress from human Erythrocyte at 100 uM measured for 8 hrs by flow cytometry analysis relative to control; assay type: functional; outline: as §1
Plasmodium falciparum [6] = test: Antiparasitic activity against synchronous parasite Plasmodium falciparum infected in human Erythrocyte at 25 uM incubated for 28 hrs followed by compound washout and measured after 38 hrs; assay type: functional
Outline: (§4)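 Trophogony off-target check: synchronous 0-3 h post-invasion rings (2% hematocrit, 1% parasitemia) exposed to compound or matched DMSO (1% or 0.25% final) for 28 h. Cells then washed and recultured without compound for 38 h. Parasitemia read by YOYO-1 flow cytometry; growth inhibition expressed relative to DMSO.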

[7] = system: Subtilisin-like protease 1 (Plasmodium vivax); test: Binding affinity to Plasmodium vivax SUB1 catalytic domain assessed as thermal stabilization by measuring change in melting temperature by differential scanning fluorimetry
[8] = as §2, with “100” for “25”; assay type: functional; outline: as §3
Plasmodium falciparum [9] = test: Antiparasitic activity against synchronous parasite Plasmodium falciparum infected in human Erythrocyte at 100 uM incubated for 28 hrs followed by compound washout and measured after 38 hrs; assay type: functional; outline: as §4
Plasmodium falciparum [10] = test: Antiparasitic activity against Plasmodium falciparum infected in human Erythrocyte assessed as inhibition of merozoite egress from human Erythrocyte at 25 uM measured for 8 hrs by flow cytometry analysis relative to control; assay type: functional; outline: as §1
[11] = target: T1, Subtilisin-like protease 1; test: Inhibition of Plasmodium falciparum SUB1 assessed as inhibition constant
[12] = Inhibition of porcine Pancreas elastase using Nalpha-succinyl-Ala-Ala-Ala-p-nitroanilide preincubated with compound for 15 mins followed by substrate addition and measured after 1 hr; parameters: species or system Sus scrofa
Outline: (§5)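 Enzyme in 100 mM Tris-HCl pH 8.0, 20 mM CaCl2: trypsin 5 μg/mL, chymotrypsin 0.5 μg/mL or elastase 5 μg/mL. Mixed with compound (2 μL of 10 mM stock into 98 μL) and preincubated 15 min. p-Nitroanilide substrate then added to 1 mM final. Absorbance at 405 nm followed for 1 h; DMSO and 2 mM PMSF as controls; triplicate.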

[13] = system: Subtilisin-like protease 1 (Plasmodium vivax); test: Binding affinity to Plasmodium vivax SUB1 using Dabsyl-KLVGADDV-SLA-EDANS as substrate using catalytic domain assessed as bound half life by jump dilution assay
Sus scrofa [14] = species: Sus scrofa; test: Inhibition of porcine Pancreas elastase using Nalpha-succinyl-Ala-Ala-Ala-p-nitroanilide preincubated with compound for 15 mins followed by substrate addition and measured after 1 hr relative to control; conditions: time 75.0 min; outline: as §5
[15] = Selectivity ratio, ratio of IC50 for porcine Pancreas elastase to IC50 for Plasmodium falciparum SUB1
[16] = Inhibition of elastase (unknown origin); parameters: species or system Homo sapiens
[17] = Selectivity ratio, ratio of IC50 for porcine Pancreas elastase to IC50 for Plasmodium vivax SUB1
Bos taurus = species: Bos taurus; test: Inhibition of bovine Pancreas chymotrypsin using Nalpha-succinyl-Ala-Ala-Pro-phe-p-nitroanilide preincubated with compound for 15 mins followed by substrate addition and measured after 1 hr; conditions: time 75.0 min; outline: as §5
[18] = Selectivity ratio of IC50 for inhibition of full length recombinant Plasmodium vivax SUB1 expressed in Drosophila S2 cells using Dabsyl-KLVGADDV-SLA-EDANS as substrate to IC50 for inhibition of full length recombinant Plasmodium falciparum SUB1 using Dabsyl-KLVSADNIDIS-EDANS as substrate
[19] = Metabolic stability in human serum measured after 24 hrs by LC-MS analysis; assay type: ADME, cell-free; conditions: read-out: Stability
Outline: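 Pooled human serum prewarmed 20 min at 37 °C; peptide added to 0.6 mM final. Aliquots taken over 0-24 h and proteins precipitated with MeCN/H2O/formic acid. Supernatant lyophilized and analysed by LC-SWATH-MS. Intact peak area expressed as % of the 0 h value. Two independent experiments in duplicate, mean ± SEM.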

[20] = system: Subtilisin-like protease 1 (Plasmodium vivax); test: Binding affinity to Plasmodium vivax SUB1 using Dabsyl-KLVGADDV-SLA-EDANS as substrate using catalytic domain assessed as dissociation constant (Koff) by jump dilution assay
Sus scrofa [21] = species: Sus scrofa; test: Inhibition of porcine Pancreas trypsin using Nalpha-benzoyl-L-arginine-p-nitroanilide hydrochloride preincubated with compound for 15 mins followed by substrate addition and measured after 1 hr; conditions: time 75.0 min; outline: as §5

Row | SMILES | IC50 [2] [nM] | IC50 [3] [nM] | inhibition at 100 µM (Plasmodium falciparum [5]) [%] | ΔTm [7] [°C] | T1/2 [13] [min] | Ratio IC50 [18] | remaining at 24 h [19] [%] | K [20] [min⁻¹] | other results
1 | CC(=O)N[C@H](C(=O)N[C@H](C(=O)N[C@@H](C)C(=O)N[C@@H](C)C(=O)C(=O)N[C@@H](CC(=O)O)C(=O)N[C@H](C(N)=O)C1CCCC1)[C@@H](C)O)C1CCCC1 (Ac-[Gly(cPent)]TA[X1]D[Gly(cPent)]-NH2) | 12 | 10 | 100 | 12.7 | – | – | – | – | IC50 (Plasmodium falciparum [1]): 22600 nM; Selectivity Index [4]: 1; Activity (Plasmodium falciparum [6]): 0%; Selectivity Index [8]: 0.94; Activity (Plasmodium falciparum [9]): 6%; inhibition at 25 µM (Plasmodium falciparum [10]): 60%
2 | CC[C@H](C)[C@H](NC(=O)[C@H](CCCCN)NC(=O)CCC(C)C)C(=O)N[C@H](C(=O)N[C@@H](C)C(=O)N[C@@H](CCC(N)=O)C(=O)C(=O)N[C@@H](CC(=O)O)C(=O)N[C@@H](CC(=O)O)C(=O)N[C@@H](CCC(N)=O)C(=O)N[C@@H](CCC(N)=O)C(N)=O)[C@@H](C)O ({Pentanoyl(4-Me)}-KITA[X3]DDQQ-NH2) | – | – | – | – | – | – | – | – | Ki [11]: 10000 nM
3 | C=CCOC(=O)CC[C@H](NC(=O)[C@H](CC(=O)O)NC(=O)C(=O)[C@H](C)NC(=O)[C@H](C)NC(=O)[C@@H](NC(=O)[C@@H](NC(C)=O)C1CCCC1)[C@@H](C)O)C(N)=O | 50 | 570 | 37 | 14.3 | 30 | 9 | ~95 | 0.023 | IC50 [12]: 36000 nM; inhibition (Sus scrofa [14]): Active; Ratio IC50 [15]: 63; IC50 [16]: 820 nM; Ratio IC50 [17]: 720; inhibition (Bos taurus): inactive; inhibition (Sus scrofa [21]): inactive
4 | C=CCOC(=O)CC[C@H](NC(=O)[C@H](CC(=O)O)NC(=O)C(=O)[C@H](C)NC(=O)[C@H](C)NC(=O)[C@@H](NC(=O)[C@@H](NC(C)=O)[C@@H](C)CC)[C@@H](C)O)C(N)=O (Ac-ITA[X1]DE(OAll)-NH2) | 180 | 1950 | 13 | – | 10 | 9 | ~95 | 0.074 | –
